Data taken from ChEMBL document CHEMBL1143938, “Synthesis and antiviral activities of novel chiral cyanoacrylate derivatives with (E) configuration” (2008).
Active and inactive are the calls of the source. The calls are words filed in the database; no cut-off is given here.

Experiments:
Tobacco mosaic virus [1] = assay: Antiviral activity against TMV-infected tobacco leaves assessed as protection against viral infection at 500 mg/L; type: functional
Tobacco mosaic virus [2] = assay: Antiviral activity against TMV-infected tobacco leaves assessed as viral inactivation at 500 mg/L; type: functional
Tobacco mosaic virus [3] = assay: Antiviral activity against TMV-infected tobacco leaves assessed as curative effect against viral disease at 500 mg/L; type: functional
Nicotiana tabacum [4] = assay: Stimulation of peroxidase activity in Nicotiana tabacum after 5 days
Nicotiana tabacum [5] = assay: Stimulation of L-phenylalanine ammonia-lyase level in Nicotiana tabacum assessed as per mg of protein after 7 days; type: functional
Outline: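 TMV-inoculated Nicotiana tabacum treated at 500 ppm and sampled at 1, 3, 5 and 7 days. Water and TMV-only treatments served as controls. Leaves were homogenized on ice in 5 mM 2-mercaptoethanol-boric acid buffer (pH 8.8) and centrifuged, and enzyme activity was read in the supernatant. PAL was expressed per mg protein. Means of n = 3, with one-way ANOVA and LSD.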

Nicotiana tabacum [6] = assay: Stimulation of leaf size in Nicotiana tabacum relative to water treated control; type: functional, organism-based
Nicotiana tabacum [7] = assay: Effect on accumulation of PR1a mRNA in tobacco leaf on day 2; type: functional, organism-based
Outline: (§1)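 Leaf RNA came from water-, TMV- and treated-plus-TMV tobacco. PR-1a and PR-5 were amplified by semi-quantitative PCR (annealing 58 °C; 1.5% agarose, ethidium bromide) and by real-time PCR. Real-time values were taken relative to β-actin by ΔΔCT, n = 4, in triplicate.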

Nicotiana tabacum [8] = assay: Effect on accumulation of PR5 mRNA in tobacco leaf after 12 hrs; type: functional, organism-based; outline: as §1
Nicotiana tabacum [9] = assay: Effect on accumulation of PR1a mRNA in tobacco leaf upto […] after 1 day; type: functional, organism-based; outline: as §1
Nicotiana tabacum [10] = assay: Effect on accumulation of PR5 mRNA in tobacco leaf upto […] after 1 day; type: functional, organism-based; outline: as §1

| Compound | Activity (Tobacco mosaic virus [1]) [%] | Activity (Tobacco mosaic virus [2]) [%] | Activity (Tobacco mosaic virus [3]) [%] | Activity (Nicotiana tabacum [4]) | Activity (Nicotiana tabacum [5]) [EU/mg] | Activity (Nicotiana tabacum [6]) | Activity (Nicotiana tabacum [7]) | Activity (Nicotiana tabacum [8]) | Activity (Nicotiana tabacum [9]) | Activity (Nicotiana tabacum [10]) |
| --- | --- | --- | --- | --- | --- | --- | --- | --- | --- | --- |
| CNCC(=O)N[C@@H](CO)C(=O)N[C@H]1C(O)[C@@H](O)[C@H](n2ccc(N)nc2=O)O[C@@H]1C(N)=O (single isomer, unassigned) [NINGNANMYCIN] | 100 | 50 | 57.8 | – | – | – | – | – | – | – |
| CCOC(=O)/C(C#N)=C(\NCc1ccccc1)N[C@H](C)c1ccc(F)cc1 | 65.7 | 49.5 | 64 | Active | 5.88 | Active | Active | Active | Active | Active |
